The source of these data is ChEMBL document CHEMBL2375304, “Synthesis and anticancer activity of novel 2-pyridyl hexahyrocyclooctathieno[2,3-d]pyrimidine derivatives” (2013).

Each structure is given as a SMILES string.

Assay type in all cases: functional
Test [1] deals with LOX IMVI. The test is described as follows: Growth inhibition of human LOXIMVI cells at 10^-5 M after 48 hrs by Sulforhodamine B assay relative to control. The following applies: read-out: GI. The method, boiled down:
(§1)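 Single-dose screen at 10⁻⁵ M. Cells are preincubated 24 h at 37 °C in 5% CO2, then exposed to the compound, diluted from a DMSO stock into medium with gentamicin, for 48 h. Adherent cells are fixed with cold TCA (final 10%) and suspension cells with TCA (final 16%). Cells are stained with 0.4% SRB in 1% acetic acid and bound dye is read at 515 nm. Percent growth inhibition is taken against control wells and time-zero plates.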
A general note: In SRB staining, fixed cells bind dye roughly in proportion to their protein.

Test [2] relates to U-251. The test is described as follows: Growth inhibition of human U251 cells at 10^-5 M after 48 hrs by Sulforhodamine B assay relative to control. The note with it: U-251, 48 h, read-out: GI. In outline: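 Single-dose stage: compound tested at 10⁻⁵ M in the 49-cell-line panel. Cells grew 24 h at 37 °C, 5% CO₂ before drug addition. Drug stock was in DMSO at 400-fold, diluted in medium with gentamicin. After 48 h exposure, adherent cells were fixed with cold TCA (10% final) and stained with 0.4% SRB in 1% acetic acid. Dye was solubilized in 10 mM Tris, read at 515 nm. Growth percentage was taken relative to untreated control and time-zero plates.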

The test system of test [3] is SNB-75. The test is described as follows: Growth inhibition of human SNB75 cells at 10^-5 M after 48 hrs by Sulforhodamine B assay relative to control. The note with it: SNB-75, 48 h, read-out: GI. The method, boiled down:
(§2)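 Single-dose primary screen at 10⁻⁵ M across 49 lines. Cells were plated 24 h beforehand, with a TCA-fixed time-zero plate, then exposed 48 h at 37 °C, 5% CO2. Cells were fixed with cold TCA, stained with SRB and read at 515 nm. Percent growth was calculated against time-zero and untreated-control absorbances.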

Test [4] concerns SF-268. The test is described as follows: Growth inhibition of human SF268 cells at 10^-5 M after 48 hrs by Sulforhodamine B assay relative to control. The note with it: SF-268, 48 h, read-out: GI. The method, boiled down:
as §2

In test [5] the test system is SW-620. The test is described as follows: Growth inhibition of human SW620 cells at 10^-5 M after 48 hrs by Sulforhodamine B assay relative to control. The following applies: SW-620, 48 h, read-out: GI. The method, boiled down: as §2
Test [6] deals with KM12. The test is described as follows: Growth inhibition of human KM12 cells at 10^-5 M after 48 hrs by Sulforhodamine B assay relative to control. The note with it: KM12, 48 h, read-out: GI. In outline: as §1
In test [7] the test system is HCT-15. The test is described as follows: Growth inhibition of human HCT15 cells at 10^-5 M after 48 hrs by Sulforhodamine B assay relative to control. The following applies: HCT-15, 48 h, read-out: GI. The method, boiled down: as §1
Test [8] relates to NCI-H460. The test is described as follows: Growth inhibition of human NCI-H460 cells at 10^-5 M after 48 hrs by Sulforhodamine B assay relative to control. The note with it: NCI-H460, 48 h, read-out: GI. The method, boiled down:
as §2

The subject of test [9] is NCI-H23. The test is described as follows: Growth inhibition of human NCI-H23 cells at 10^-5 M after 48 hrs by Sulforhodamine B assay relative to control. The following applies: NCI-H23, 48 h, read-out: GI. In outline:
as §2

Test [10] relates to RPMI-8226. The test is described as follows: Growth inhibition of human RPMI8226 cells at 10^-5 M after 48 hrs by Sulforhodamine B assay relative to control. The following applies: RPMI-8226, 48 h, read-out: GI. The method, boiled down:
as §2

For test [11], the system named is MDA-MB-468. The test is described as follows: Growth inhibition of human MDA-MB-468 cells at 10^-5 M after 48 hrs by Sulforhodamine B assay relative to control. The following applies: MDA-MB-468, 48 h, read-out: GI. In outline: as §2
In test [12] the test system is MCF7. The test is described as follows: Growth inhibition of human MCF7 cells at 10^-5 M after 48 hrs by Sulforhodamine B assay relative to control. The note with it: MCF7, 48 h, read-out: GI. In outline:
as §1

For test [13], the system named is PC-3. The test is described as follows: Growth inhibition of human PC3 cells at 10^-5 M after 48 hrs by Sulforhodamine B assay relative to control. The note with it: PC-3, 48 h, read-out: GI. In outline: as §2
In test [14] the test system is SN12C. The test is described as follows: Growth inhibition of human SN12C cells at 10^-5 M after 48 hrs by Sulforhodamine B assay relative to control. The following applies: read-out: GI. In outline: as §2
Test [15] concerns A498. The test is described as follows: Growth inhibition of human A498 cells at 10^-5 M after 48 hrs by Sulforhodamine B assay relative to control. The note with it: A498, 48 h, read-out: GI. The method, boiled down:
as §1

A short description of test [16]: Growth inhibition of human NCI-ADR-RES cells at 10^-5 M after 48 hrs by Sulforhodamine B assay relative to control. The note with it: read-out: GI. In outline:
as §2

The subject of test [17] is OVCAR-8. The test is described as follows: Growth inhibition of human OVCAR8 cells at 10^-5 M after 48 hrs by Sulforhodamine B assay relative to control. The note with it: OVCAR-8, 48 h, read-out: GI. The method, boiled down:
as §2

Test [18] concerns Malme-3M. The test is described as follows: Growth inhibition of human MALME-3M cells at 10^-5 M after 48 hrs by Sulforhodamine B assay relative to control. The following applies: read-out: GI. The method, boiled down: as §1

With `c1cc(-c2nc(N3CCOCC3)c3c4c(sc3n2)CCCCCC4)ccn1`, the inhibition of growth at 10 µM in [1] was 11.6%; in test [2] it was 21.9%; in [3], 0.97%; in [4], 4.06%; in [5], -9.82%; in test [6] it was 19.6%. The inhibition of growth at 10 µM in test [7] is 20.8%; in test [8] it was 8.02%; in test [9] it was 8.29%; in test [10], 32.2%; in test [11], 11.8%; in test [12] it was 28.5%. Further, the inhibition of growth at 10 µM in [13] is 35.4%; in test [14], 19.3%; in [15], 33.7%; in test [16], 18.7%; in test [17], 15.3%; in test [18], -1.71%.

On to `NNc1nc(-c2ccncc2)nc2sc3c(c12)CCCCCC3`, for which the inhibition of growth at 10 µM in test [1] is 5.88%; in test [2] it was 6.15%; in [3], 18.8%; in test [4] it was -17.8%; in test [5], -8.49%; in [6], -0.57%. For the same compound, the inhibition of growth at 10 µM in [7] was 7.32%; in [8], -4.36%; in test [9], 7.74%; in test [10] it was 12.1%; in test [11] it was 20.1%; in test [12], 5.87%. Further, the inhibition of growth at 10 µM stood at 7.42% in test [13]; 4.3% in test [14]; 18.6% in test [15]; 2.44% in test [16]; 2.51% in test [17]; 2.19% in [18].

Regarding `CN1CCN(c2nc(-c3ccccn3)nc3sc4c(c23)CCCCCC4)CC1`, the inhibition of growth at 10 µM in [1] is 4.93%; in test [2], 8.31%; in test [3], 14.4%; in [4] it was -1.9%; in [5], -1.34%; in [6] it was 8.11%. Also, the inhibition of growth at 10 µM came to 2.35% in test [7]; 2.79% in test [8]; 16% in test [9]; 12.4% in [10]; 5.4% in test [11]; 50.4% in test [12]. For the same compound, the inhibition of growth at 10 µM is 15.3% in test [13]; 3.33% in test [14]; 34.8% in test [15]; 22.7% in [16]; -1.5% in test [17]; -0.36% in test [18].

Turning to `c1ccc(N2CCN(c3nc(-c4ccccn4)nc4sc5c(c34)CCCCCC5)CC2)cc1`, the inhibition of growth at 10 µM was 42.2% in test [1]; 37.1% in test [2]; 9.19% in test [3]; 20.4% in test [4]; 24% in test [5]; 55% in [6]. The inhibition of growth at 10 µM in [7] amounted to 41.4%; in test [8], 46%; in test [9], 37%; in test [10], 57.5%; in [11], 30.1%; in [12], 89.2%. In addition, the inhibition of growth at 10 µM in test [13] turned out to be 54%; in [14], 28.9%; in [15] it was 38.4%; in [16] it was 57.5%; in [17], 44.5%; in [18], 7.96%.

Take `COc1ccc(N2CCN(c3nc(-c4ccncc4)nc4sc5c(c34)CCCCCC5)CC2)cc1`: the inhibition of growth at 10 µM was 8.33% in test [1]; 15.8% in test [2]; -13.7% in [3]; 2.5% in [4]; 1.53% in test [5]; 22.4% in test [6]. In addition, the inhibition of growth at 10 µM in test [7] amounted to 17.7%; in test [8] it was 5.35%; in [9] it was 17.3%; in [10] it was 28.8%; in test [11] it was 0.83%; in [12], 18.1%. The inhibition of growth at 10 µM is 44.5% in test [13]; 31.8% in [14]; 6.97% in [15]; 9.28% in test [16]; 5.9% in test [17]; -7.69% in test [18].

Consider `Clc1nc(-c2ccccn2)nc2sc3c(c12)CCCCCC3`, for which the inhibition of growth at 10 µM in [1] is 32.2%; in [2], 2.82%; in [3], 15%; in [4] it was 5.35%; in test [5] it was -2.34%; in [6], 8.45%. Further, the inhibition of growth at 10 µM in test [7] is 15.8%; in test [8], 9.1%; in test [9], 17.6%; in test [10], 4.46%; in test [11], 184%; in test [12], 46%. Also, the inhibition of growth at 10 µM was 7.81% in test [13]; 15.1% in [14]; -18.4% in test [15]; 10.7% in [16]; 12.9% in test [17]; 5.75% in [18].

For the compound `Clc1nc(-c2ccncc2)nc2sc3c(c12)CCCCCC3`, the inhibition of growth at 10 µM was 5.4% in [1]; -0.32% in test [2]; 9.59% in [3]; 0.85% in test [4]; -3.44% in test [5]; 0.47% in test [6]. The inhibition of growth at 10 µM was 0.89% in test [7]; -2.59% in [8]; 3.14% in test [9]; 0.89% in [10]; 39.6% in test [11]; 3.18% in test [12]. The inhibition of growth at 10 µM in test [13] is 0.63%; in [14], 4.53%; in test [15], 37.2%; in test [16], -6.46%; in test [17], -1.87%; in test [18], 7.42%.

Turning to `c1ccc(N2CCN(c3nc(-c4ccncc4)nc4sc5c(c34)CCCCCC5)CC2)cc1`, the inhibition of growth at 10 µM was 0% in test [1]; 0.24% in test [2]; -23.8% in [3]; -1.33% in test [4]; -9.11% in [5]; 4.95% in test [6]. Also, the inhibition of growth at 10 µM in test [7] was 2.1%; in [8], -6.17%; in [9], 1.33%; in test [10], 3.42%; in test [11] it was 3.79%; in test [12] it was 2.49%. Further, the inhibition of growth at 10 µM was 5.9% in [13]; -12.2% in test [14]; 4.79% in test [15]; 5.34% in [16]; 8.55% in test [17]; -6.19% in test [18].
